ChEMBL document CHEMBL2321813, “Discovery of allosteric modulators of factor XIa by targeting hydrophobic domains adjacent to its heparin-binding site” (J Med Chem, 2013)
pIC50, pKd: −log10 of the molar value. The source made the active and inactive calls. The calls are words filed in the database; no cut-off is given here.

Experiments:
Coagulation factor XI [1] = target: T1, Coagulation factor XI (Homo sapiens, UniProt P03951); experiment: Inhibition of human factor 11a using S2366 as substrate assessed as residual protease activity after 10 mins by spectrophotometry
Procedure, shortened: (§1)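 FXIa at 0.765 nM (final) preincubated 10 min at 37 °C with compound (12 serial dilutions) in 50 mM Tris-HCl pH 7.4, 150 mM NaCl, 0.1% PEG8000, 0.02% Tween80. S2366 (345 μM final) then added. Initial rate read at 405 nm. Fractional residual activity fit to a logistic equation for IC50, Hill slope and ΔY.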

Coagulation factor XI [2] = target: T1, Coagulation factor XI; experiment: Inhibition of human factor 11a using S2366 as substrate after 10 mins by spectrophotometry; procedure, shortened: as §1
Coagulation factor XI [3] = target: T1, Coagulation factor XI; experiment: Binding affinity to human factor 11a-DEGR by spectrofluorometry
Procedure, shortened: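 Fluorescence titration of active-site dansylated FXIa (FXIa-DEGR, 250 nM) with aliquots of sulfated QAO in 50 mM Tris-HCl pH 7.4, 150 mM NaCl, 0.1% PEG8000 at 37 °C. Emission monitored at 547 nm (λex 345 nm). Change in fluorescence fit to the Hill equation to give apparent KD.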

Plasma = experiment: Anticoagulant activity in human plasma assessed as concentration required to double activated partial thromboplastin time; format: functional
Procedure, shortened: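 Citrated pooled normal human plasma. APTT: 10 μL compound mixed with 90 μL plasma and 100 μL prewarmed APTT reagent (0.2% ellagic acid), incubated 4 min at 37 °C, then clotting started with 100 μL prewarmed 25 mM CaCl2. Vehicle control was deionized water and/or organic vehicle. Clot time was read on a fibrometer. Data fit to a quadratic trend line to get the concentration doubling clotting time. Run in duplicate.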

[4] = target: Chymotrypsinogen A (Bos taurus) (UniProt P00766); experiment: Inhibition of bovine alpha-chymotrypsin assessed as residual protease activity at 500 uM after 10 mins by spectrophotometry
[5] = target: T2, Serine protease 1 (Bos taurus) (UniProt P00760); experiment: Inhibition of bovine trypsin assessed as residual protease activity at 500 uM after 10 mins by spectrophotometry
T2 sequence (whole entry): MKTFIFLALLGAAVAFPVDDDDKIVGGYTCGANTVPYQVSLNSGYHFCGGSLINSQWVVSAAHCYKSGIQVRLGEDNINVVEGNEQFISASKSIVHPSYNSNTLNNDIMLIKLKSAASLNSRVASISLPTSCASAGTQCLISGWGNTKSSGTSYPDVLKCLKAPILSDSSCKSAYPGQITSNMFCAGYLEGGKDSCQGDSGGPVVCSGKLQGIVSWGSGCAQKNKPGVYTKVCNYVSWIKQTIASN

[6] = target: Coagulation factor X (Homo sapiens) (UniProt P00742); experiment: Inhibition of human factor 10a assessed as residual protease activity at 500 uM after 10 mins by spectrophotometry
[7] = target: Prothrombin (Homo sapiens) (UniProt P00734); experiment: Inhibition of human thrombin assessed as residual protease activity at 500 uM after 10 mins by spectrophotometry
HEK293 [8] = experiment: Inhibition of human recombinant factor 11a catalytic domain Lys529Ala/Arg530Ala/Arg532Ala triple mutant transfected in HEK293 cells using S2366 as substrate assessed as residual protease activity at 3 uM after 10 mins by spectrophotometry
Procedure, shortened: (§2)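 Full-length wild-type FXIa, FXIa catalytic domain, and the Lys529Ala/Arg530Ala/Arg532Ala catalytic domain mutant were recombinant proteins from stably transfected HEK-293 cells, activated with FXIIa. Residual activity was measured by S2366 hydrolysis with 3 μM compound, with or without 30 μM Polybrene.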

Coagulation factor XI [9] = target: T1, Coagulation factor XI; experiment: Inhibition of human recombinant factor 11a catalytic domain transfected in HEK293 cells using S2366 as substrate assessed as residual protease activity at 3 uM after 10 mins by spectrophotometry; procedure, shortened: as §2
Coagulation factor XI [10] = target: T1, Coagulation factor XI; experiment: Inhibition of human wild type full length factor 11a transfected in HEK293 cells using S2366 as substrate assessed as residual protease activity at 3 uM after 10 mins by spectrophotometry; procedure, shortened: as §2
HEK293 [11] = experiment: Inhibition of human recombinant factor 11a catalytic domain Lys535Ala/Lys539Ala double mutant transfected in HEK293 cells; format: cell-based
Homo sapiens [12] = organism: Homo sapiens; experiment: Ratio of IC50 for human recombinant factor 11a catalytic domain Lys529Ala/Arg530Ala/Arg532Ala triple mutant to IC50 for human recombinant factor XIa catalytic domain
Procedure, shortened: (§3)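 Recombinant FXI catalytic domain constructs (wild type, Arg530Ala, Lys529Ala/Arg530Ala/Arg532Ala) were expressed stably in HEK-293 cells. […] Inhibition was measured by S2366 hydrolysis in 50 mM Tris-HCl pH 7.4, 150 mM NaCl, 0.1% PEG8000, 0.02% Tween80 at 37 °C. Dose-response data were fit to the logistic equation.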

Homo sapiens [13] = organism: Homo sapiens; experiment: Ratio of IC50 for human recombinant factor 11a catalytic domain Arg530Ala mutant to IC50 for human recombinant factor XIa catalytic domain; procedure, shortened: as §3
Coagulation factor XI [14] = target: T1, Coagulation factor XI; experiment: Inhibition of human recombinant factor 11a catalytic domain; procedure, shortened: as §3

T1 sequence (P03951 19-387 limits assumed): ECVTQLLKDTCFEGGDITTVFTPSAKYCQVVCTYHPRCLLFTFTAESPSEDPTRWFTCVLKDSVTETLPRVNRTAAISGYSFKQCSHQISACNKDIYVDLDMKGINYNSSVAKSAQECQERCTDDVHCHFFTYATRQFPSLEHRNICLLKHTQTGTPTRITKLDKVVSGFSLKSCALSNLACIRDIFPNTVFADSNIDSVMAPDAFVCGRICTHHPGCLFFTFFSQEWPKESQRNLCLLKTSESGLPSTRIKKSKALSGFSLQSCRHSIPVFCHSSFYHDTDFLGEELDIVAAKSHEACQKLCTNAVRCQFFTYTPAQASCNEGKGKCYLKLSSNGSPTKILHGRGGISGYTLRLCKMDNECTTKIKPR
T1 sequence (P03951 388-625 limits assumed): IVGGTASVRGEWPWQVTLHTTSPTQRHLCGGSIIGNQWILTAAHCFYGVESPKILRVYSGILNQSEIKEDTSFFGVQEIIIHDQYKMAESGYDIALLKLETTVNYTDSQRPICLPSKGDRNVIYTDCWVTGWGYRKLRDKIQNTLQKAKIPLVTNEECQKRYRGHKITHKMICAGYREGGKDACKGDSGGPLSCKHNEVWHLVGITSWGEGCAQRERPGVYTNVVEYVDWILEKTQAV
Chain of Coagulation factor X (Homo sapiens) (P00742 41-179 limits assumed): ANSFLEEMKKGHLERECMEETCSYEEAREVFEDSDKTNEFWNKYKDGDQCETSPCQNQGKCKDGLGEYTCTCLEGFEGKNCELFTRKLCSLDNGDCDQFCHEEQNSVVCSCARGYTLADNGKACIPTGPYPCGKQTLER
Chain of Coagulation factor X (Homo sapiens) (P00742 235-488 limits assumed): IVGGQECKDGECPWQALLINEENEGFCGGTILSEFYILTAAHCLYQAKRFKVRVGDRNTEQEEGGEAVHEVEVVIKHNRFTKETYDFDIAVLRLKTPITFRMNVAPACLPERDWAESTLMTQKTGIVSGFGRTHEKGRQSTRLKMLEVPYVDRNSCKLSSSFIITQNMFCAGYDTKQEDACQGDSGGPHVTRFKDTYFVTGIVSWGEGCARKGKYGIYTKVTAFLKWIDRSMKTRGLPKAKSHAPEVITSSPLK

Compound | Efficacy (Coagulation factor XI [1]) [%] | pIC50 (Coagulation factor XI [2]) | also measured
O=c1c2ccccc2nc(-c2ccc(OS(=O)(=O)O)cc2)n1CCCCCn1nncc1Cn1c(-c2ccc(OS(=O)(=O)O)cc2)nc2ccccc2c1=O | 94 | – | –
COc1cc(-c2nc3ccccc3c(=O)n2CCCCn2cc(Cn3c(-c4cccc(OS(=O)(=O)O)c4)nc4ccccc4c3=O)nn2)ccc1OS(=O)(=O)O | 88 | 3.74 | –
COc1cc(OS(=O)(=O)O)cc2oc(-c3ccc(OS(=O)(=O)O)c(OCc4cn(CCCCn5c(-c6cccc(OS(=O)(=O)O)c6)nc6ccccc6c5=O)nn4)c3)c(OS(=O)(=O)O)c(=O)c12 | – | < 3.00 | –
O=c1c2ccccc2nc(-c2ccc(OS(=O)(=O)O)cc2)n1CCCCn1cc(Cn2c(-c3cccc(OS(=O)(=O)O)c3)nc3ccccc3c2=O)nn1 | 88 | 3.80 | –
O=c1c2ccccc2nc(-c2cccc(OS(=O)(=O)O)c2)n1CCCCn1cc(Cn2c(-c3cccc(OS(=O)(=O)O)c3)nc3ccccc3c2=O)nn1 | 100 | 3.99 | –
CC(=O)Oc1cccc(-c2nc3ccccc3c(=O)n2Cc2cn(CCCCn3c(-c4cccc(OS(=O)(=O)O)c4)nc4ccccc4c3=O)nn2)c1 | – | < 3.00 | –
O=c1c2ccccc2nc(-c2ccc(OS(=O)(=O)O)cc2)n1Cc1cn(CCn2cc(Cn3c(-c4ccc(OS(=O)(=O)O)cc4)nc4ccccc4c3=O)nn2)nn1 | 98 | 3.52 | –
COc1cc(-c2nc3ccccc3c(=O)n2CCCCn2cc(COc3cc(-c4oc5cc(OS(=O)(=O)O)cc(OC)c5c(=O)c4OS(=O)(=O)O)ccc3OS(=O)(=O)O)nn2)ccc1OS(=O)(=O)O | 50 | 3.67 | –
O=c1c2ccccc2nc(-c2ccc(OS(=O)(=O)O)cc2)n1CCCCn1cc(Cn2c(-c3ccc(OS(=O)(=O)O)cc3)nc3ccccc3c2=O)nn1 | 91 | 4.09 | pKd (Coagulation factor XI [3]): 4.08; 2aPTT (Plasma): 979 µM; inhibition [4]: inactive; inhibition [5]: inactive; inhibition [6]: inactive; inhibition [7]: inactive
O=c1c2ccccc2nc(-c2ccc(OS(=O)(=O)O)cc2)n1CCCCCCn1cc(Cn2c(-c3ccc(OS(=O)(=O)O)cc3)nc3ccccc3c2=O)nn1 | 97 | 4.28 | pKd (Coagulation factor XI [3]): 4.42; Activity (HEK293 [8]): 4.9%; Activity (Coagulation factor XI [9]): 6.3%; Activity (Coagulation factor XI [10]): 4.2%; inhibition (HEK293 [11]): Active; Ratio IC50 (Homo sapiens [12]): 5; Ratio IC50 (Homo sapiens [13]): 2; inhibition (Coagulation factor XI [14]): Active; 2aPTT (Plasma): 950 µM; inhibition [4]: inactive; inhibition [5]: inactive; inhibition [6]: inactive; inhibition [7]: inactive
O=c1c2ccccc2nc(-c2cc(OS(=O)(=O)O)cc(OS(=O)(=O)O)c2)n1CCCCn1cc(Cn2c(-c3cc(OS(=O)(=O)O)cc(OS(=O)(=O)O)c3)nc3ccccc3c2=O)nn1 | – | < 3.00 | –
COc1cc(-c2nc3ccccc3c(=O)n2CCCCn2cc(Cn3c(-c4ccc(OS(=O)(=O)O)c(OC)c4)nc4ccccc4c3=O)nn2)ccc1OS(=O)(=O)O | 95 | 3.86 | –
O=c1c2ccccc2nc(-c2cccc(OS(=O)(=O)O)c2)n1CCCCn1cc(Cn2c(-c3ccc(OS(=O)(=O)O)cc3)nc3ccccc3c2=O)nn1 | 103 | 4.04 | pKd (Coagulation factor XI [3]): 4.04
O=c1c2ccccc2nc(-c2cccc(OS(=O)(=O)O)c2)n1CCCn1cc(Cn2c(-c3cccc(OS(=O)(=O)O)c3)nc3ccccc3c2=O)nn1 | 91 | 3.49 | –
CC(=O)Oc1cc(OS(=O)(=O)O)cc(-c2nc3ccccc3c(=O)n2CCCCn2cc(Cn3c(-c4cc(OS(=O)(=O)O)cc(OS(=O)(=O)O)c4)nc4ccccc4c3=O)nn2)c1 | 91 | 3.56 | –
O=c1c2ccccc2nc(-c2ccc(OS(=O)(=O)O)cc2)n1CCCCCn1cc(Cn2c(-c3ccc(OS(=O)(=O)O)cc3)nc3ccccc3c2=O)nn1 | 89 | 4.23 | pKd (Coagulation factor XI [3]): 4.43; 2aPTT (Plasma): 1062 µM; inhibition [4]: inactive; inhibition [5]: inactive; inhibition [6]: inactive; inhibition [7]: inactive
COc1cc(OS(=O)(=O)O)cc2oc(-c3ccc(OS(=O)(=O)O)c(OCc4cn(CCCCn5c(-c6cc(OC(C)=O)cc(OS(=O)(=O)O)c6)nc6ccccc6c5=O)nn4)c3)c(OS(=O)(=O)O)c(=O)c12 | 90 | 3.39 | –
O=c1c2ccccc2nc(-c2cccc(OS(=O)(=O)O)c2)n1CCCCn1cc(Cn2c(-c3cc(OS(=O)(=O)O)cc(OS(=O)(=O)O)c3)nc3ccccc3c2=O)nn1 | 93 | 3.67 | –
CC(=O)Oc1cc(OS(=O)(=O)O)cc(-c2nc3ccccc3c(=O)n2CCCCn2cc(Cn3c(-c4cc(O)cc(OS(=O)(=O)O)c4)nc4ccccc4c3=O)nn2)c1 | 96 | 3.82 | –
